# Measurements: ChEMBL document CHEMBL4359926, “Design, synthesis, and evaluation of potent novel peroxisome proliferator-activated receptor γ indole partial agonists” (Bioorg Med Chem Lett, 2019)
# Activity calls are given as the source filed them. No cut-off for these calls is given here.
# Biological target: T1, Peroxisome proliferator-activated receptor gamma (Homo sapiens) (UniProt P37231)
# T1 sequence (whole entry): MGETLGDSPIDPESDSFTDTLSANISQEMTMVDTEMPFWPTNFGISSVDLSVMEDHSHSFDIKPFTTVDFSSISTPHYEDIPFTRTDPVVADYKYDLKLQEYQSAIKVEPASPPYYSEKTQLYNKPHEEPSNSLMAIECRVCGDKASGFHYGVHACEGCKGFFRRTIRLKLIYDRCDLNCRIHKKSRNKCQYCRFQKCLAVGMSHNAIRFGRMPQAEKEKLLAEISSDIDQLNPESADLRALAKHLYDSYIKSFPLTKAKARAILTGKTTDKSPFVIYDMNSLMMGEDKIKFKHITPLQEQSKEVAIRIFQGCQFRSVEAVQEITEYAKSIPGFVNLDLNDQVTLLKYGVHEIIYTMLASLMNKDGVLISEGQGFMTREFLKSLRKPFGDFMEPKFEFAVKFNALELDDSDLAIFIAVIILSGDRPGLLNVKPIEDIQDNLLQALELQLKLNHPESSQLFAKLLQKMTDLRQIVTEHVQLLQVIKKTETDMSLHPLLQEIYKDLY
# Assay: Potency index, ratio of UHC1 IC50 to compound IC50 for displacement of fluormone PPAR green tracer ligand from recombinant GST-tagged PPARgamma ligand binding domain (unknown origin) incubated for 4 hrs by competitive fluorescence polarization binding assay
# Details: not given
row,SMILES,Ratio IC50
1,COc1cc(CNC(=O)c2ccc3c(c2)c(C)c(C)n3Cc2ccc(-c3ccccc3C(=O)O)cc2)ccc1O,> 30

# Biological target: T2, Peroxisome proliferator-activated receptor gamma (Homo sapiens, UniProt P37231)
# T2 sequence (P37231 whole entry): T1 sequence (whole entry)
# Assay: Displacement of fluormone PPAR green tracer ligand from recombinant GST-tagged PPARgamma ligand binding domain (unknown origin) incubated for 4 hrs by competitive fluorescence polarization binding assay
# Details: not given
SMILES,IC50 [nM],Ki [nM]
Cc1c(C)n(Cc2ccc(-c3ccccc3C(=O)O)cc2)c2ccc(C(=O)NCc3cccnc3)cc12,536,440
Cc1c(C)n(Cc2cccc(C(F)(F)F)c2)c2ccc(C(=O)NCc3ccc4c(c3)OCO4)cc12,16,–
Cc1c(C)n(Cc2ccc(-c3ccccc3C(=O)O)cc2)c2ccc(C(=O)NCc3ccccn3)cc12,34,27
COc1cc(CNC(=O)c2ccc3c(c2)c(C)c(C)n3Cc2cccc(C(F)(F)F)c2)ccc1O,10,–
Cc1c(C)n(Cc2ccc(-c3ccccc3C(=O)O)cc2)c2ccc(C(=O)NC3CCNCC3)cc12,41300,32200
Cc1c(C)n(Cc2ccc(-c3ccccc3C(=O)O)cc2)c2ccc(C(=O)NCC3CCNCC3)cc12,12100,9460
Cc1c(C)n(Cc2ccc(-c3ccccc3C(=O)O)cc2)c2ccc(C(=O)NCc3ccc(S(N)(=O)=O)cc3)cc12,312,244
Cc1c(C)n(Cc2ccc(-c3ccccc3C(=O)O)cc2)c2ccc(C(=O)O)cc12,4870,3800
Cc1c(C)n(Cc2ccc(-c3ccccc3C(=O)O)cc2)c2ccc(C(=O)NCc3ccc4c(c3)OCO4)cc12,15,12
COc1ccc(OC)c(CNC(=O)c2ccc3c(c2)c(C)c(C)n3Cc2cccc(C(F)(F)F)c2)c1,48,38
Cc1c(C)n(Cc2ccc(-c3ccccc3C(=O)O)cc2)c2ccc(C(=O)NCCc3ccc(O)cc3)cc12,48,38
Cc1c(C)n(Cc2ccc(-c3ccccc3C(=O)O)cc2)c2ccc(C(=O)NCc3cccc(OCC(=O)O)c3)cc12,66,52
Cc1c(C)n(Cc2cccc(C(F)(F)F)c2)c2ccc(C(=O)N[C@@H](Cc3ccc(O)cc3)C(=O)O)cc12,346,270
Cc1c(C)n(Cc2cccc(C(F)(F)F)c2)c2ccc(C(=O)NCc3ccccn3)cc12,185,144
COc1cc(CNC(=O)c2ccc3c(c2)c(C)c(C)n3Cc2ccc(-c3ccccc3C(=O)O)cc2)ccc1O,17,13

# Biological target: T3, PPARgamma2 (peroxisome proliferator-activated receptor gamma) (Homo sapiens, UniProt P37231)
# T3 sequence (P37231 whole entry): T1 sequence (whole entry)
# Assay: Transactivation activity at human PPARgamma2 cotransfected with PPRE X3-TK-luc in human HEK293 cells incubated for 24 hrs by luciferase reporter gene assay relative to rosiglitazone
# Type: cell-based
# Details: not given
# How it was run: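 HEK-293 cells grown in DMEM with 4.5 g/liter glucose and 10% bovine calf serum at 37°C, 5% CO₂. Co-transfected with human PPARγ2 plasmid and PPRE X3-TK-luc, then left 16 h. Compounds at 100 to 0.001 μM (10-fold steps), 0.1% DMSO final, for 24 h. Lysate luciferase read by luminescence.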
row,SMILES,Emax at 24 h [%]
1,Cc1c(C)n(Cc2ccc(-c3ccccc3C(=O)O)cc2)c2ccc(C(=O)NCc3cccnc3)cc12,45
2,Cc1c(C)n(Cc2cccc(C(F)(F)F)c2)c2ccc(C(=O)NCc3ccc4c(c3)OCO4)cc12,32
3,Cc1c(C)n(Cc2ccc(-c3ccccc3C(=O)O)cc2)c2ccc(C(=O)NCc3ccccn3)cc12,15
4,COc1cc(CNC(=O)c2ccc3c(c2)c(C)c(C)n3Cc2cccc(C(F)(F)F)c2)ccc1O,46
5,Cc1c(C)n(Cc2ccc(-c3ccccc3C(=O)O)cc2)c2ccc(C(=O)NC3CCNCC3)cc12,17
6,Cc1c(C)n(Cc2ccc(-c3ccccc3C(=O)O)cc2)c2ccc(C(=O)NCC3CCNCC3)cc12,11
7,Cc1c(C)n(Cc2ccc(-c3ccccc3C(=O)O)cc2)c2ccc(C(=O)NCc3ccc(S(N)(=O)=O)cc3)cc12,0
8,Cc1c(C)n(Cc2ccc(-c3ccccc3C(=O)O)cc2)c2ccc(C(=O)O)cc12,16
9,Cc1c(C)n(Cc2ccc(-c3ccccc3C(=O)O)cc2)c2ccc(C(=O)NCc3ccc4c(c3)OCO4)cc12,36
10,COc1ccc(OC)c(CNC(=O)c2ccc3c(c2)c(C)c(C)n3Cc2cccc(C(F)(F)F)c2)c1,27
11,Cc1c(C)n(Cc2ccc(-c3ccccc3C(=O)O)cc2)c2ccc(C(=O)NCCc3ccc(O)cc3)cc12,31
12,Cc1c(C)n(Cc2ccc(-c3ccccc3C(=O)O)cc2)c2ccc(C(=O)NCc3cccc(OCC(=O)O)c3)cc12,56
13,Cc1c(C)n(Cc2cccc(C(F)(F)F)c2)c2ccc(C(=O)N[C@@H](Cc3ccc(O)cc3)C(=O)O)cc12,44
14,Cc1c(C)n(Cc2cccc(C(F)(F)F)c2)c2ccc(C(=O)NCc3ccccn3)cc12,59
15,COc1cc(CNC(=O)c2ccc3c(c2)c(C)c(C)n3Cc2ccc(-c3ccccc3C(=O)O)cc2)ccc1O,15

# Biological target: T4, Peroxisome proliferator-activated receptor gamma (Mus musculus) (UniProt P37238)
# T4 sequence (whole entry): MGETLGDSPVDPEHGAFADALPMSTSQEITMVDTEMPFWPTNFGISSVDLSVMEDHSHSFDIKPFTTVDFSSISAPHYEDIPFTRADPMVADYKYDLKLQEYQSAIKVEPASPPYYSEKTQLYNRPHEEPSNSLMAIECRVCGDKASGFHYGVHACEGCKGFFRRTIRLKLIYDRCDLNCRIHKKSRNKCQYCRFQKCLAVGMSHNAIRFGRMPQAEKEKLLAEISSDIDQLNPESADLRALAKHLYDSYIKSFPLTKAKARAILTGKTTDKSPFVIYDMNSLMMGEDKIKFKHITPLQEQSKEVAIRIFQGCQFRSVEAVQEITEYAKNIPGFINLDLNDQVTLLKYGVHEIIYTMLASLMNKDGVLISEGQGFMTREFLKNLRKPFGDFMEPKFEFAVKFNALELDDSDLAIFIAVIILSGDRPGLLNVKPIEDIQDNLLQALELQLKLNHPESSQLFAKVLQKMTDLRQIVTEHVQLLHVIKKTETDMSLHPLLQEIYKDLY
# Assay: Partial agonist activity at PPARgamma in mouse 3T3-L1 cells assessed as decrease in PPARgamma S273 phosphorylation by measuring upregulation of adiponectin mRNA expression at 10 uM by qRT-PCR analysis
# Type: cell-based
# Details: not given
row,SMILES,Activity
1,COc1cc(CNC(=O)c2ccc3c(c2)c(C)c(C)n3Cc2ccc(-c3ccccc3C(=O)O)cc2)ccc1O,Active

# Biological target: T4, Peroxisome proliferator-activated receptor gamma (Mus musculus)
# Assay: Partial agonist activity at PPARgamma in mouse 3T3-L1 cells assessed as decrease in PPARgamma S273 phosphorylation by measuring upregulation of adipsin mRNA expression at 10 uM by qRT-PCR analysis
# Type: cell-based
# Details: not given
row,SMILES,Activity
1,COc1cc(CNC(=O)c2ccc3c(c2)c(C)c(C)n3Cc2ccc(-c3ccccc3C(=O)O)cc2)ccc1O,Active

# Biological target: T4, Peroxisome proliferator-activated receptor gamma (Mus musculus)
# Assay: Partial agonist activity at PPARgamma in mouse 3T3L1 cells assessed as decrease in PPARgamma S273 phosphorylation by measuring upregulation of Car3 mRNA expression at 10 uM by qRT-PCR analysis
# Type: cell-based
# Details: not given
row,SMILES,Activity
1,COc1cc(CNC(=O)c2ccc3c(c2)c(C)c(C)n3Cc2ccc(-c3ccccc3C(=O)O)cc2)ccc1O,Active

# Biological target: T5, Peroxisome proliferator-activated receptor gamma (Mus musculus, UniProt P37238)
# T5 sequence (P37238 whole entry): T4 sequence (whole entry)
# Assay: Induction of PPARgamma-mediated adipogenesis in mouse 3T3L1 cells assessed as increase in cell differentiation at 10 uM compound treatment renewed every 2 days and measured on day 7 by Oil-red O staining based assay
# Details: 48 h
# How it was run: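 3T3-L1 cells were induced with DMEM/10% FBS containing 1 μg/ml insulin, 1 μM dexamethasone and 0.5 mM IBMX plus compounds (10 μM) for 48 h. They were then kept in maintenance DMEM/10% FBS with compounds, with medium renewed every 2 days. At day 7 cells were fixed in 4% formaldehyde for 30 min and stained with 0.3% Oil Red O for 1 h at 37 °C. Lipid droplets were viewed by microscopy; DMSO 0.1% final.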
row,SMILES,Activity
1,CN(CCOc1ccc(CC2SC(=O)NC2=O)cc1)c1ccccn1 (configuration not stated) [ROSIGLITAZONE],Active

# Biological target: T5, Peroxisome proliferator-activated receptor gamma
# Assay: Induction of PPARgamma-mediated adipogenesis in mouse 3T3L1 cells assessed as upregulation of FABP4 mRNA expression at 10 uM by qRT-PCR analysis
# Type: cell-based
# Details: not given
# How it was run: (§1)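 Confluent 3T3-L1 cells were differentiated in 10% FBS/DMEM with 0.5 mmol/L IBMX, 1 μmol/L dexamethasone and 10 μg/mL insulin plus compounds (10 μM) for 48 h, then 10 μg/mL insulin alone for another 48 h. RNA was extracted and analyzed by qRT-PCR (35 cycles). Relative mRNA was calculated by ΔΔCt normalized to TBP.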
row,SMILES,Activity
1,CN(CCOc1ccc(CC2SC(=O)NC2=O)cc1)c1ccccn1 (configuration not stated) [ROSIGLITAZONE],Active
2,COc1cc(CNC(=O)c2ccc3c(c2)c(C)c(C)n3Cc2ccc(-c3ccccc3C(=O)O)cc2)ccc1O,Active

# Biological target: T5, Peroxisome proliferator-activated receptor gamma
# Assay: Induction of PPARgamma-mediated adipogenesis in mouse 3T3L1 cells assessed as upregulation of Glut4 mRNA expression at 10 uM by qRT-PCR analysis
# Type: cell-based
# Details: not given
# How it was run: as §1
row,SMILES,Activity
1,CN(CCOc1ccc(CC2SC(=O)NC2=O)cc1)c1ccccn1 (configuration not stated) [ROSIGLITAZONE],Active
2,COc1cc(CNC(=O)c2ccc3c(c2)c(C)c(C)n3Cc2ccc(-c3ccccc3C(=O)O)cc2)ccc1O,Active

# Biological target: T5, Peroxisome proliferator-activated receptor gamma
# Assay: Induction of PPARgamma-mediated adipogenesis in mouse 3T3L1 cells assessed as upregulation of LPL mRNA expression at 10 uM by qRT-PCR analysis
# Type: cell-based
# Details: not given
# How it was run: as §1
row,SMILES,Activity
1,CN(CCOc1ccc(CC2SC(=O)NC2=O)cc1)c1ccccn1 (configuration not stated) [ROSIGLITAZONE],Active
2,COc1cc(CNC(=O)c2ccc3c(c2)c(C)c(C)n3Cc2ccc(-c3ccccc3C(=O)O)cc2)ccc1O,Active

# Biological target: T4, Peroxisome proliferator-activated receptor gamma (Mus musculus)
# Assay: Partial agonist activity at PPARgamma in mouse 3T3-L1 cells assessed as decrease in PPARgamma S273 phosphorylation at 10 uM preincubated for 24 hrs followed by TNFalpha stimulation for 3 hrs by Western blotting analysis
# Details: not given
row,SMILES,inhibition
1,Cc1c(C)n(Cc2ccc(-c3ccccc3C(=O)O)cc2)c2ccc(C(=O)NCc3cccnc3)cc12,Active
2,CN(CCOc1ccc(CC2SC(=O)NC2=O)cc1)c1ccccn1 (configuration not stated) [ROSIGLITAZONE],Active
3,COc1cc(CNC(=O)c2ccc3c(c2)c(C)c(C)n3Cc2ccc(-c3ccccc3C(=O)O)cc2)ccc1O,Active
